# Only some compounds are listed: those with a hit (about 1.8% of all), similar ones and a draw of the others.
# UHRF1 binding – human UHRF1 methylated DNA binding inhibitors. Q96T88. UHRF1 binding to methylated oligo, TR-FRET. inhibition, % at 4.4 µM. 370,000 compounds, 0.75% hits; in the data active means inhibition above about 21%;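 further: UHRF1 SRA domain binding a hemimethylated CpG hairpin DNA probe; 0% = median of test compound wells and 100% = reference inhibitor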
# MBD2 inh – blocks human MBD2 binding to methylated DNA | 370,000 compounds, 0.31% hits | inhibition, % at 4.4 µM | Q9UBB5 | AID 686964 | TR-FRET, MBD2 binding to methylated oligonucleotide; in the data active means inhibition above about 13%
# TDP2 inh – TDP2 (human) inhibition, absorbance primary screen; O95551; 370,000 compounds, 0.34% hits; recombinant TDP2, T5PNP hydrolysis, p-nitrophenol absorbance 415 nm; inhibition, % at 12.8 µM;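 active means inhibition above the mean of all tested compounds plus 3 SD, set per campaign, cut at about 25% in these data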;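 further: 0% = DMSO with enzyme and 100% = buffer with substrate but no TDP2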
# Target sequence (O95551 whole entry, looked up): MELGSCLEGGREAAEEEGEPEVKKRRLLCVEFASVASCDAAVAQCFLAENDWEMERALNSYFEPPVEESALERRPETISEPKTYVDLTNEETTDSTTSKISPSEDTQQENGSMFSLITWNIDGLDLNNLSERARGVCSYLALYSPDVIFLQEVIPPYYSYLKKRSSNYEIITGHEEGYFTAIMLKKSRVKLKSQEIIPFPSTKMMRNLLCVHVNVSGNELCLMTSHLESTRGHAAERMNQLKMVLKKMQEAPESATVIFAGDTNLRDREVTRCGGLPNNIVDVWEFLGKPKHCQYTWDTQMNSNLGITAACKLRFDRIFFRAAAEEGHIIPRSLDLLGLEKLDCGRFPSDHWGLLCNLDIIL
#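 Test system: Human TDP2 enzyme | Reagent: 5 mM T5PNP | Compound dosing: 12.8 µM single point, 1% DMSO | Incubation: Enzyme reaction with compound for 2 h at 37 °C | Technique: p-Nitrophenol epi absorbance | Read-out: % inhibition relative to enzyme-containing and enzyme-free wells | Benchmarks: High control without enzyme, low control DMSO plus TDP2 | Replicates: Singlicate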
# LEDGF integ inh – blocks HIV-1 LEDGF/p75-dependent DNA integration; TR-FRET IN-LEDGF/p75 DNA integration, Eu/Cy5; inhibition, % at 3.7 µM; 370,000 compounds, 0.64% hits; AID 743269;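 active means inhibition above the screen-wide mean plus 3 SD, cut at about 13% in these data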;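 further: signal is the Cy5 over europium emission ratio at 671 and 618 nm; 0% = plate median of compound wells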
# HCV core dimer – blocks dimerization of HCV core protein | TR-FRET GST/Flag-core106 dimerization, 1536-well | inhibition, % at 5 µM | 300,000 compounds, 0.33% hits | AID 1899;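 active means inhibition above the mean of all tested compounds plus 3 SD, set per screening campaign, cut at about 45% in these data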
#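 assay system = GST-tagged and Flag-tagged HCV core protein residues 1-106 | controls = unlabelled core106 and no-GST-core106 wells | incubation = compound-protein-antibody incubation 4 h at 22.5 °C | probe or stimulus = Eu donor and XL665 acceptor anti-tag antibodies | read-out = % inhibition based on acceptor/donor emission ratio | signal = TR-FRET 671 and 617 nm emission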
# An asterisk follows results filed as active; x = no result given.
SMILES,UHRF1 binding,MBD2 inh,TDP2 inh,LEDGF integ inh,HCV core dimer
COC(=O)C1C(=O)C=C(Nc2ccc(F)cc2)CC1c1ccc(OC)cc1 (configuration not stated),-3.3,-0.2,7.3,-4.0,-9.0
CN(C)c1ccc(C=c2c3cc(O)ccc3n3c2cc(-c2ccccc2)[n+]3C)cc1,31.0*,7.3,23.1,8.0,x
C=CCN(c1ccc(C(=O)NCCN2CCOCC2)cc1)S(C)(=O)=O,28.7*,-1.7,4.4,2.8,-5.2
Cc1cc(NC(=O)COc2cc(F)cc(F)c2)n(-c2ccccc2)n1,-4.8,-5.0,-2.9,-0.8,x
Cc1nn(-c2ccc(Cl)cc2)c(Cl)c1/C=N/NC(=O)c1ccc(NS(=O)(=O)c2cccs2)cc1,-6.7,-7.0,1.1,4.1,54.2*
Cc1ccc(S(=O)(=O)OCC(=O)Nc2ccc(C(=O)O)c(O)c2)cc1,7.7,8.0,1.8,14.7*,x
COc1ccc(N2Cc3cccc(C(=O)NC(C)CCc4ccco4)c3C2=O)cc1 (configuration not stated),10.7,11.9,-1.1,6.0,62.8*
OC(c1ccccc1)(c1ccccc1)C1CCN(CCCOc2ccc(OC(F)(F)F)cc2)CC1,0.3,-5.0,-0.3,1.0,x
C[C@H]1c2cccc(O)c2C(O)=C2C(=O)[C@]3(O)C(O)=C(C(N)=O)C(=O)[C@@H](N(C)C)C3[C@@H](O)C21 (some centres not stated),-2.6,3.0,-11.5,12.1,-5.1
COc1ccc(-c2nnc(SCC(=O)Nc3ccc(S(=O)(=O)Nc4cc(C)nc(C)n4)cc3)n2-c2ccc(OC)cc2)cc1,-0.1,-6.9,-5.1,2.0,x
COc1ccc(C[N+]2=C(N)NC3=C4CCCCC4n4c(=O)n(-c5ccccc5)c(=O)n4C3C2)c(OC)c1 (configuration not stated),0.5,2.7,3.9,-0.3,x
CC1=NN(c2ccc(C)cc2C)C(=O)C1C(c1cccc(O)c1)C1C(=O)N(c2ccc(C)cc2C)N=C1C (configuration not stated),8.4,-4.0,70.6*,12.4,-2.5
C=CCc1ccc(OCCN2CCc3ccccc3C2)c(OC)c1,28.8*,5.2,-11.2,-3.5,-5.2
CC1(C)Cc2c(C#N)c(N3CCN(C(=O)c4ccco4)CC3)nc(-c3ccco3)c2CS1,-1.6,-9.3,0.8,0.7,72.0*
COc1ccc(/C=N/N2C(=O)CSC2=S)cc1,63.3*,-0.4,0.6,0.9,4.1
Cc1c[nH]c2cccc(-c3cc4ccccc4o3)c12,-5.0,1.3,-6.3,4.1,x
c1ccc(-n2ncc3c2ncn2nc(-c4ccco4)nc32)cc1,-0.6,-4.9,-7.4,5.3,51.8*
Cc1ccc(S(=O)(=O)N2CCOCC2)cc1C(=O)OCC(=O)NC1CCS(=O)(=O)C1 (configuration not stated),21.5*,-2.9,-4.8,-6.4,-2.4
O=C(OCc1cn(Cc2ccc(Cl)cc2)nn1)N1CCOCC1,-1.5,1.0,-4.1,-0.2,x
O=C(COC(=O)COc1ccccc1)Nc1ncc([N+](=O)[O-])s1,7.2,2.4,-4.7,31.8*,x
O=Cc1ccc(-c2cccs2)s1,1.5,-2.6,-11.2,4.8,x
COc1ccc(N2C(=O)[C@@H]3[C@H](C2=O)[C@H](C(=O)c2ccc(OC(C)=O)cc2)N2N=CC=C[C@@H]32)cc1,x,x,x,x,46.1*
Cc1cc2cc3c(cc2n2c(SCC(=O)Nc4nc(-c5ccccc5)cs4)nnc12)OCO3,3.2,-2.8,-1.0,-0.2,x
C[C@H]1CN([C@@H](C)CO)C(=O)c2cc(C#CCC3CCCC3)cnc2O[C@@H]1CN(C)C(=O)CC1CC1,21.7*,5.0,1.7,3.3,x
CN(CCc1cnn(C)c1)C(=O)CCc1nnc(CCCc2ccccc2)o1,47.6*,-2.5,6.7,1.2,-13.0
SMILES,UHRF1 binding,MBD2 inh,TDP2 inh,LEDGF integ inh,HCV core dimer
COC(=O)C1CN(C2CCCC2)CCS(=O)(=O)N1Cc1cn(Cc2ccc(F)cc2)nn1 (configuration not stated),11.0,3.0,-8.5,3.0,x
CCOC(=O)[C@@]12CCCC3=C1N(CCC3)C(=O)[C@H]2CC(=O)NCc1cccs1,-2.7,3.0,0.8,-1.3,x
CCN1CCN(Cc2c(O)ccc3c2O/C(=C\c2ccccc2)C3=O)CC1,-18.7,-3.8,-10.4,1.1,11.9
COC(=O)CCC(=O)N1C2=NC3=C(C(=O)N(Cc4ccc5c(c4)OCO5)C3=O)C3N(C)c4ccccc4[C@]23C[C@H]1CO (some centres not stated),0.1,5.3,0.4,4.9,x
Fc1ccc(-c2cc(-c3nnc4sc(-c5cccs5)nn34)[nH]n2)cc1,-1.4,-2.7,0.5,-1.0,x
Cn1c(-c2ccc3c(c2)OCO3)cnc1NCc1ccccc1Cl,47.7*,-7.3,-1.4,-2.0,0.3
Cc1onc(-c2ccc(Cl)cc2)c1-c1ccn(S(=O)(=O)c2ccccc2Cl)n1,-1.4,-4.6,2.2,-2.7,x
CC1(C)CC(=O)C=C(C#CC2CC2)C1,22.9*,6.1,1.6,-1.0,x
CCN(Cc1ccccc1)S(=O)(=O)c1c(N)n(C)c(=O)n(C)c1=O,30.1*,12.7,-6.8,3.1,1.6
CCN(c1ccccc1)c1nc(=O)c2cccnc2s1,-2.0,2.1,0.5,1.1,3.6
COCCCn1cc(CN(C)C2CN(Cc3cn(CCCOC)nn3)S(=O)(=O)C2)nn1 (configuration not stated),24.4*,7.9,7.8,1.7,x
COc1ccc(-c2nc(=S)c3c(n2Cc2cccnc2)CC(C)(C)OC3)cc1,23.9*,9.7,7.6,-0.5,2.8
O=C(NCCO)Nc1ccc2nc(-c3ccco3)c(-c3ccco3)nc2c1,x,x,x,x,75.8*
COc1ccc(OC)c(CN2C(=O)CSCCC2(C)c2nnnn2C2CCCC2)c1 (configuration not stated),-2.6,-7.4,4.1,2.2,x
Cc1ccc2nc3sc(C(=O)NCc4ccco4)c(N)c3cc2c1,-5.0,-2.7,-2.0,-2.8,52.9*
O=C(c1ccccc1)N1CCC(=O)N1c1ccccc1,37.2*,1.4,-3.4,-1.7,4.3
COc1ccc(N2CCN(C(=O)C3CCCN(S(=O)(=O)c4ccc5c(c4)oc(=O)n5C)C3)CC2)cc1 (configuration not stated),2.2,3.1,-16.0,-6.7,-4.5
Cc1ccc(OCC(=O)N/N=C/C=C/c2ccco2)cc1,-0.8,1.5,-2.4,4.6,67.3*
N#CCC[C@H]1CC[C@]2(CCCN(C(=O)c3ccccc3)C2)O1,2.5,5.2,-7.0,-3.1,x
Cc1ccc(NC(=O)CCCN2C(=O)/C(=C/C=C/c3ccccc3)SC2=S)cc1,2.2,1.6,-2.3,-2.1,56.9*
COc1ccc(CCNC(=O)c2cc3c(=O)n4ccccc4nc3n(Cc3ccco3)c2=N)cc1OC,-4.5,-3.5,-6.8,0.7,23.4
CC(C)C[C@@H]1COc2cc(Br)ccc2S(=O)(=O)N1Cc1cn(Cc2ccccc2)nn1,0.0,0.3,-0.6,-1.6,x
Cc1ccc(Cc2c(-c3ccc(C#N)cc3)nc3ccc(Br)cn23)cc1,22.1*,11.5,-1.0,1.3,x
COC(=O)[C@H](CC(C)C)N(CCc1cn(Cc2ccc(C)cc2)nn1)S(=O)(=O)c1ccc(F)cc1Br,-1.4,6.2,-1.0,0.4,x
CCOC(=O)C1CCN(C(c2cccs2)c2sc3nc(C)nn3c2O)CC1 (configuration not stated),1.5,4.4,-2.2,-0.3,-6.2
O=c1c2ccc(F)cc2sn1-c1ccccc1,87.6*,1.2,-1.3,0.4,x

# Screening data deposited in PubChem BioAssay by The Scripps Research Institute Molecular Screening Center.
